Source: ChEMBL document CHEMBL1139509, “Design, synthesis, and antipicornavirus activity of 1-[5-(4-arylphenoxy)alkyl]-3-pyridin-4-ylimidazolidin-2-one derivatives” (J Med Chem, 2005)
Blank lines part the entries; values can stand above or below the molecule they belong to.

Tests used:
Enterovirus [1] = assay: In vitro inhibitory concentration against human enterovirus EV71-4643 strain; assay type: functional, organism-based, Enterovirus A71
Method in brief: (§1)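 CPE-inhibition (neutralization) assay on RD cells seeded at 3 × 10⁵ cells/mL in DMEM/10% FBS and grown 24-30 h to about 90% confluency. Virus (100 TCID50) was mixed with graded compound concentrations and adsorbed 1 h at 37 °C. Cells were overlaid with DMEM, 5% FBS and 2% DMSO, incubated 64 h at 37 °C, then glutaraldehyde-fixed and crystal violet-stained, with A570 read-out. IC50 is 50% CPE reduction versus virus control. Triplicate, at least twice.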

Enterovirus [2] = assay: In vitro inhibitory concentration against human enterovirus EV71-2231 strain; assay type: functional, organism-based, Enterovirus A71; method in brief: as §1
[3] = Cytotoxicity against human rhabdomyosarcoma cells; assay type: cell-based
Method in brief: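 RD (rhabdomyosarcoma) cells were exposed to test compounds at various concentrations for 96 h at 37 °C. Viable cells were counted by trypan blue staining. CC50 is the concentration that reduces viability to 50% of the untreated control culture. Triplicate, run at least twice.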

Enterovirus [4] = assay: Ratio of CC50 to that of IC50 against human enterovirus EV71-4643 strain; assay type: functional, Enterovirus A71
Enterovirus [5] = assay: Ratio of CC50 to that of IC50 against human enterovirus EV71-2231 strain; assay type: functional, Enterovirus A71
Human rhinovirus sp. = assay: In vitro inhibitory concentration against Rhinovirus 1B; assay type: functional, organism-based, Viruses
Enterovirus [6] = assay: In vitro inhibitory concentration against human enterovirus EV71; assay type: functional, organism-based, Viruses; method in brief: as §1
Coxsackievirus [7] = assay: Inhibitory concentration against Coxsackievirus B2; assay type: functional, organism-based, Viruses; method in brief: as §1
Enterovirus [8] = assay: Inhibitory concentration against human enterovirus EV71 (BrCr) genotype A; assay type: functional, organism-based, Viruses; method in brief: as §1
Coxsackievirus [9] = assay: Inhibitory concentration against Coxsackievirus A9; assay type: functional, organism-based, Viruses; method in brief: as §1
Enterovirus [10] = assay: Inhibitory concentration against human enterovirus EV71 (1743) genotype B; assay type: functional, organism-based, Viruses; method in brief: as §1
Enterovirus [11] = assay: Inhibitory concentration against human enterovirus EV71 (2231) genotype C; assay type: functional, organism-based, Viruses; method in brief: as §1
Enterovirus [12] = assay: Inhibitory concentration against human enterovirus EV68; assay type: functional, organism-based, Viruses
Coxsackievirus [13] = assay: Inhibitory concentration against Coxsackievirus B6; assay type: functional, organism-based, Viruses; method in brief: as §1
rhinovirus A2 = assay: Inhibitory concentration against Human rhinovirus 2; assay type: functional, organism-based, human rhinovirus type 2; conditions: Rhinovirus A; method in brief: as §1
[14] = Inhibitory concentration against Human rhinovirus 14; assay type: functional, human rhinovirus type 14; method in brief: as §1
Coxsackievirus [15] = assay: Inhibitory concentration against Coxsackievirus B4; assay type: functional, organism-based, Viruses; method in brief: as §1
Coxsackievirus [16] = assay: Inhibitory concentration against Coxsackievirus A16; assay type: functional, organism-based, Viruses; method in brief: as §1
[17] = Inhibitory concentration against Echovirus 9; assay type: functional, Viruses; method in brief: as §1
Coxsackievirus [18] = assay: Inhibitory concentration against Coxsackievirus B5; assay type: functional, organism-based, Viruses; method in brief: as §1
Coxsackievirus [19] = assay: Inhibitory concentration against Coxsackievirus B1; assay type: functional, organism-based, Viruses; method in brief: as §1
Coxsackievirus [20] = assay: Inhibitory concentration against Coxsackievirus A10; assay type: functional, organism-based, Viruses; method in brief: as §1
Enterovirus [21] = assay: Inhibitory concentration against human enterovirus EV71 (4643) genotype C; assay type: functional, organism-based, Viruses; method in brief: as §1
Coxsackievirus [22] = assay: Inhibitory concentration against Coxsackievirus A24; assay type: functional, organism-based, Viruses; method in brief: as §1
Coxsackievirus [23] = assay: Inhibitory concentration against Coxsackievirus B3; assay type: functional, organism-based, Viruses; method in brief: as §1
Enterovirus [24] = assay: Inhibitory concentration against human enterovirus EV71 (2086) genotype C; assay type: functional, organism-based, Viruses; method in brief: as §1
[25] = Inhibitory concentration against Echovirus 29; assay type: functional, Viruses; method in brief: as §1
[26] = In vitro inhibitory concentration against Coxsackievirus B4; assay type: functional, Viruses; method in brief: as §1
[27] = In vitro inhibitory concentration against Echovirus 6; assay type: functional, Viruses
Enterovirus [28] = assay: Inhibitory concentration against Human Enterovirus 71; assay type: functional, organism-based, Viruses; method in brief: as §1

IC50 (Enterovirus [1]): 19 nM
IC50 (Enterovirus [2]): 55 nM
SMILES: CCCc1nc(-c2ccc(OCCC(C)CCN3CCN(c4ccncc4)C3=O)cc2)no1 (stereo unspecified)
CC50 [3]: > 12500 nM
Selectivity index (Enterovirus [4]): >657
Selectivity index (Enterovirus [5]): >227

IC50 (Human rhinovirus sp.): 1010 nM
IC50 (Enterovirus [6]): 4560 nM
SMILES: c1ccc(C2COc3ccc(C4=NCCO4)cc3C2)cc1 (stereo unspecified)

IC50 (Enterovirus [1]): 36 nM
IC50 (Enterovirus [2]): 230 nM
SMILES: CC(CCCCOc1ccc(-c2ccc(Cl)cc2)cc1)N1CCN(c2ccncc2)C1=O (stereo unspecified)
CC50 [3]: 12500 nM

IC50 (Enterovirus [1]): 400 nM
IC50 (Enterovirus [2]): 1180 nM
SMILES: CN(CCOc1ccc(-c2ccc(Cl)cc2)cc1)CCN1CCN(c2ccncc2)C1=O
CC50 [3]: 25000 nM

IC50 (Coxsackievirus [7]): 4790 nM
IC50 (Enterovirus [8]): 10 nM
IC50 (Coxsackievirus [9]): > 25000 nM
IC50 (Enterovirus [10]): 15 nM
IC50 (Enterovirus [11]): 15 nM
IC50 (Enterovirus [12]): 5460 nM
IC50 (Enterovirus [1]): 0.5 nM
IC50 (Coxsackievirus [13]): > 25000 nM
IC50 (rhinovirus A2): 1580 nM
IC50 [14]: 830 nM
IC50 (Coxsackievirus [15]): 1270 nM
IC50 (Coxsackievirus [16]): 87 nM
IC50 [17]: 500 nM
IC50 (Coxsackievirus [18]): 4500 nM
IC50 (Enterovirus [2]): 15 nM
IC50 (Coxsackievirus [19]): 46 nM
IC50 (Coxsackievirus [20]): 560 nM
IC50 (Enterovirus [21]): 0.5 nM
IC50 (Coxsackievirus [22]): 150 nM
IC50 (Coxsackievirus [23]): > 25000 nM
IC50 (Enterovirus [24]): 4 nM
IC50 [25]: 2630 nM
SMILES: CCc1nc(-c2ccc(OCCC(C)CCN3CCN(c4ccncc4)C3=O)cc2)no1 (stereo unspecified)
CC50 [3]: > 25000 nM
Selectivity index (Enterovirus [4]): >50000
Selectivity index (Enterovirus [5]): >1666

IC50 (Enterovirus [1]): > 10000 nM
IC50 (Enterovirus [2]): > 10000 nM
SMILES: O=C1N(CCC(CCOc2ccc(-c3ccc(Cl)cc3)cc2)Cc2ccccc2)CCN1c1ccncc1 (stereo unspecified)
CC50 [3]: > 10000 nM

IC50 (Enterovirus [1]): 130 nM
IC50 (Enterovirus [2]): > 25000 nM
SMILES: CC(C)(CCCN1CCN(c2ccncc2)C1=O)COc1ccc(-c2ccc(Cl)cc2)cc1
CC50 [3]: > 25000 nM

IC50 (Enterovirus [1]): > 25000 nM
IC50 (Enterovirus [2]): > 25000 nM
SMILES: O=C1N(CCC(CCOc2ccc(-c3ccc(Cl)cc3)cc2)c2ccccc2)CCN1c1ccncc1 (stereo unspecified)
CC50 [3]: > 25000 nM

IC50 (Enterovirus [1]): 170 nM
IC50 (Enterovirus [2]): 600 nM
SMILES: CCC(CCOc1ccc(-c2ccc(Cl)cc2)cc1)CCN1CCN(c2ccncc2)C1=O (stereo unspecified)
CC50 [3]: > 25000 nM

IC50 (Enterovirus [1]): 22900 nM
IC50 (Enterovirus [2]): > 25000 nM
SMILES: Cc1cc(COc2ccc(-c3ccc(Cl)cc3)cc2)cc(CN2CCN(c3ccncc3)C2=O)c1
CC50 [3]: > 25000 nM

IC50 (Enterovirus [1]): > 5000 nM
IC50 (Enterovirus [2]): > 5000 nM
SMILES: O=C1N(CCN(CCOc2ccc(-c3ccc(Cl)cc3)cc2)Cc2ccccc2)CCN1c1ccncc1
CC50 [3]: > 5000 nM

IC50 (Enterovirus [1]): 2110 nM
IC50 (Enterovirus [2]): > 25000 nM
SMILES: CC(C)C(CCOc1ccc(-c2ccc(Cl)cc2)cc1)CCN1CCN(c2ccncc2)C1=O (stereo unspecified)
CC50 [3]: > 25000 nM

IC50 (Enterovirus [1]): 53 nM
IC50 (Enterovirus [2]): 600 nM
SMILES: CC(CCCCN1CCN(c2ccncc2)C1=O)Oc1ccc(-c2ccc(Cl)cc2)cc1 (stereo unspecified)
CC50 [3]: > 12500 nM

IC50 [26]: 320 nM
IC50 (Enterovirus [6]): 450 nM
IC50 [27]: 480 nM
SMILES: N#Cc1ccc2c(c1)CCC(c1ccc(Cl)cc1)O2 (stereo unspecified)

IC50 (Enterovirus [1]): 0.9 nM
IC50 (Enterovirus [2]): 10 nM
SMILES: Cc1nc(-c2ccc(OCCC(C)CCN3CCN(c4ccncc4)C3=O)cc2)no1 (stereo unspecified)
CC50 [3]: > 6250 nM
Selectivity index (Enterovirus [4]): >6944
Selectivity index (Enterovirus [5]): >625

IC50 (Enterovirus [1]): 5 nM
IC50 (Enterovirus [2]): 20 nM
SMILES: CC(CCCOc1ccc(-c2ccc(Cl)cc2)cc1)CN1CCN(c2ccncc2)C1=O (stereo unspecified)
CC50 [3]: > 25000 nM

IC50 (Coxsackievirus [7]): > 12500 nM
IC50 (Enterovirus [8]): 130 nM
IC50 (Coxsackievirus [9]): 71 nM
IC50 (Enterovirus [10]): 92 nM
IC50 (Enterovirus [11]): 76 nM
IC50 (Enterovirus [12]): > 12500 nM
IC50 (Enterovirus [1]): 38 nM
IC50 (Coxsackievirus [13]): > 12500 nM
IC50 (rhinovirus A2): > 12500 nM
IC50 [14]: > 12500 nM
IC50 (Coxsackievirus [16]): > 12500 nM
IC50 [17]: 1310 nM
IC50 (Coxsackievirus [18]): 1140 nM
IC50 (Enterovirus [2]): 76 nM
IC50 (Coxsackievirus [19]): > 12500 nM
IC50 (Coxsackievirus [20]): > 12500 nM
IC50 (Enterovirus [28]): 38 nM
IC50 (Enterovirus [21]): 38 nM
IC50 (Coxsackievirus [22]): 1300 nM
IC50 (Coxsackievirus [23]): > 12500 nM
IC50 (Enterovirus [24]): 43 nM
IC50 [25]: 390 nM
SMILES: O=C1N(CCCCCOc2ccc(-c3ccc(Cl)cc3)cc2)CCN1c1ccncc1
CC50 [3]: 6250 nM
